Reference: paper PMC4301071 (ACS Chemical Biology, 2014)
*1 amine or outer side, *2 acyl side, *3 side chain or, on linkers, in order; H or OH if unused. Where a SMILES comes first, the peptide text is derived from it. [ ]: non-standard residue; d: D form. The star is where a group is joined. X1 = CN(CCCC[C@H](N[*:1])C(=O)[*:2])CCCCN(O)C(=O)/C=C/C(=O)O; Biotin = O=C1N[C@H]2[C@H](CS[C@H]2CCCCC(=O)*)N1; Bpa = N[C@@H](Cc1ccc(C(=O)c2ccccc2)cc1)C(=O)O; PEG4 = NCCOCCOCCOCCOCCC(=O)O

Experiments:
JMJD1C/KDM3C = JMJD1C/KDM3C (Homo sapiens, UniProt Q15652); assay: Affinity pulldown from HeLa nuclear lysate, spectral count of JMJD1C/KDM3C; assay type: binding; conditions: HeLa nuclear extract
How it was run: (§1)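 HeLa cells were grown in DMEM with 10% FCS and 1% penicillin/streptomycin at 37 °C, 5% CO2. Nuclei were prepared by hypotonic swelling and douncing, extracted in 0.4 M NaCl/20% glycerol buffer, and dialysed into 20 mM HEPES, 100 mM KCl, 2 mM MgCl2, pH 7.9. Streptavidin bead pulldowns used 2 mL lysate, and a no-probe control was included. Bead-bound material was washed, reduced with 4 mM DTT, alkylated with 14 mM iodoacetamide, trypsin-digested on the beads overnight at 37 °C, and run on nanoLC-LTQ/Orbitrap. Searches used human UniProt at 1% FDR, with spectral-count quantification.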

JHDM1A [1] = biological target: T1, JHDM1A (Homo sapiens, UniProt Q9Y2K7); assay: Affinity pulldown of purified JHDM1A in the presence of HeLa histone proteins; assay type: binding; conditions: in the absence of UV irradiation
T1 sequence (Q9Y2K7 1-1162): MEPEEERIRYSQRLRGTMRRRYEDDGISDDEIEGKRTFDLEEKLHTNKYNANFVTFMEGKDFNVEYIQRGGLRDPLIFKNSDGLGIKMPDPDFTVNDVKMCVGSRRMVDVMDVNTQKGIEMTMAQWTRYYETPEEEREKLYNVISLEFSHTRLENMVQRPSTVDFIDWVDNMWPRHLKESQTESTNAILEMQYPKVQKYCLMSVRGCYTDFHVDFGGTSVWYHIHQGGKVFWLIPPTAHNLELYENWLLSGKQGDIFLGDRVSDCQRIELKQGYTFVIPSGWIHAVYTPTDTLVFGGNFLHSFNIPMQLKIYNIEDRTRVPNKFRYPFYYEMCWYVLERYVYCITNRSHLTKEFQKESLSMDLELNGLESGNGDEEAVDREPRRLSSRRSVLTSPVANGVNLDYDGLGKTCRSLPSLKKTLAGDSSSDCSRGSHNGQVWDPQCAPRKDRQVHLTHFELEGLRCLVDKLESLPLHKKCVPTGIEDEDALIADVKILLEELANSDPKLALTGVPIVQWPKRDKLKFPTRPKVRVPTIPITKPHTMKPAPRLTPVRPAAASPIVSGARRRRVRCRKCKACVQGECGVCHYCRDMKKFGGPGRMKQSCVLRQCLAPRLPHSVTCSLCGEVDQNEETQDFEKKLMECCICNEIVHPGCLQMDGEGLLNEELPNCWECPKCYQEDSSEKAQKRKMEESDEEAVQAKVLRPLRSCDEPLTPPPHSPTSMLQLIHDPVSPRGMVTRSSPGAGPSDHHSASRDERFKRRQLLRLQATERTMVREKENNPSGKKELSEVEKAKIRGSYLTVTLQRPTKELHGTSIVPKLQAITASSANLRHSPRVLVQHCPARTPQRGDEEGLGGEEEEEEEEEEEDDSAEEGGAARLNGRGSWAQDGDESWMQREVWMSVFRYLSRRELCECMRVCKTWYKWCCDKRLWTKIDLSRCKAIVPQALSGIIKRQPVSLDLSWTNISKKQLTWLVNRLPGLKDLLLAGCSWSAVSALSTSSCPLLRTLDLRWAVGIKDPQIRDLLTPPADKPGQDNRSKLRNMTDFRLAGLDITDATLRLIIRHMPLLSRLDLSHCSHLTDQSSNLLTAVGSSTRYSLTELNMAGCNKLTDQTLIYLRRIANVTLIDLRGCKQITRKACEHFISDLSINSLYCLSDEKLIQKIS
How it was run: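 Acid-extracted HeLa histones were prepared by Triton lysis, then 0.2 N HCl overnight at 4 °C, then lyophilisation. Biotinylated peptide probe (20 μM) was loaded onto streptavidin magnetic beads for 30 min at 4 °C. Recombinant JHDM1A (5 μM) and equal amounts of histones were then added in 25 mM Tris, 100 mM NaCl, 5 μM NiCl2, pH 7.5, for 4 h at 4 °C. The 350 nm, 20 min UV step was omitted. Beads were washed in HEPES/1 M NaCl/1% Triton, then water.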

JMJD2A/KDM4A [2] = assay: Affinity pulldown from HeLa nuclear lysate, spectral count of JMJD2A/KDM4A; assay type: binding, human; conditions: HeLa nuclear extract, 20 μM probe 6, recombinant KDM4A spiked in at 25 nM
JMJD2A/KDM4A [3] = biological target: T2, JMJD2A/KDM4A (Homo sapiens, UniProt O75164); assay: as above; assay type: binding; conditions: HeLa nuclear extract, 20 μM probe 6
T2 sequence (O75164 2-1064): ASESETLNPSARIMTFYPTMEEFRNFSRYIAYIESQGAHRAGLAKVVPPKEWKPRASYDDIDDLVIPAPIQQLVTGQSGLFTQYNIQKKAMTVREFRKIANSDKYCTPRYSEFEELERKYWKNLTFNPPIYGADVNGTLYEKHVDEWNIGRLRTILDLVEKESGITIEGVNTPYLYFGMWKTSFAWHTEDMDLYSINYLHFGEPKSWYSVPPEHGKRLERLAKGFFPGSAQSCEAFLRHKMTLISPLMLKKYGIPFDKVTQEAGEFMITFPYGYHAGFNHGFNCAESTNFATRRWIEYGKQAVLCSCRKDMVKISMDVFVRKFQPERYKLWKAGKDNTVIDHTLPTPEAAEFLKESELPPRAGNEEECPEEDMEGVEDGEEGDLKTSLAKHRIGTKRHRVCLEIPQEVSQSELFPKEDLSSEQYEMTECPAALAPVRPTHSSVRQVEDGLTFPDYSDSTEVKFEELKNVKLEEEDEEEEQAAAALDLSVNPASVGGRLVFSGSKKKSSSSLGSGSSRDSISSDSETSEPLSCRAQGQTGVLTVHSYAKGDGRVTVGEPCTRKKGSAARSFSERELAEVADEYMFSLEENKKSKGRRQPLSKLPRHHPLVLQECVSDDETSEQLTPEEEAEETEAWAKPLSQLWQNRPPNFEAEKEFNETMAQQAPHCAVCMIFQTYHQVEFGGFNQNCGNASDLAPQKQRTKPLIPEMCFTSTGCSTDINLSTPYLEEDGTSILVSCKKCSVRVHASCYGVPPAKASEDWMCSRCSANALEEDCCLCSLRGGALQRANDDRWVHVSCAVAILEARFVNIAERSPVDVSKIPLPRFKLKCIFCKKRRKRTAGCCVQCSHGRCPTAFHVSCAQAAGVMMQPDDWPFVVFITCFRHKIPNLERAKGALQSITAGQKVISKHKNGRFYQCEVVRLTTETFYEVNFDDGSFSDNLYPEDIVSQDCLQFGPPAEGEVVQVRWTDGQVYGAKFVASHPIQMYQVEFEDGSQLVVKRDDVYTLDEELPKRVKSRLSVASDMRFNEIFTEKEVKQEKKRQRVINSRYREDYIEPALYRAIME

PHF8/KDM7A = PHF8/KDM7A (Homo sapiens, UniProt Q9UPP1); assay: Affinity pulldown from HeLa nuclear lysate, spectral count of PHF8/KDM7A; assay type: binding; conditions: HeLa nuclear extract
PHF8/KDM7A, sequence (Q9UPP1 whole entry): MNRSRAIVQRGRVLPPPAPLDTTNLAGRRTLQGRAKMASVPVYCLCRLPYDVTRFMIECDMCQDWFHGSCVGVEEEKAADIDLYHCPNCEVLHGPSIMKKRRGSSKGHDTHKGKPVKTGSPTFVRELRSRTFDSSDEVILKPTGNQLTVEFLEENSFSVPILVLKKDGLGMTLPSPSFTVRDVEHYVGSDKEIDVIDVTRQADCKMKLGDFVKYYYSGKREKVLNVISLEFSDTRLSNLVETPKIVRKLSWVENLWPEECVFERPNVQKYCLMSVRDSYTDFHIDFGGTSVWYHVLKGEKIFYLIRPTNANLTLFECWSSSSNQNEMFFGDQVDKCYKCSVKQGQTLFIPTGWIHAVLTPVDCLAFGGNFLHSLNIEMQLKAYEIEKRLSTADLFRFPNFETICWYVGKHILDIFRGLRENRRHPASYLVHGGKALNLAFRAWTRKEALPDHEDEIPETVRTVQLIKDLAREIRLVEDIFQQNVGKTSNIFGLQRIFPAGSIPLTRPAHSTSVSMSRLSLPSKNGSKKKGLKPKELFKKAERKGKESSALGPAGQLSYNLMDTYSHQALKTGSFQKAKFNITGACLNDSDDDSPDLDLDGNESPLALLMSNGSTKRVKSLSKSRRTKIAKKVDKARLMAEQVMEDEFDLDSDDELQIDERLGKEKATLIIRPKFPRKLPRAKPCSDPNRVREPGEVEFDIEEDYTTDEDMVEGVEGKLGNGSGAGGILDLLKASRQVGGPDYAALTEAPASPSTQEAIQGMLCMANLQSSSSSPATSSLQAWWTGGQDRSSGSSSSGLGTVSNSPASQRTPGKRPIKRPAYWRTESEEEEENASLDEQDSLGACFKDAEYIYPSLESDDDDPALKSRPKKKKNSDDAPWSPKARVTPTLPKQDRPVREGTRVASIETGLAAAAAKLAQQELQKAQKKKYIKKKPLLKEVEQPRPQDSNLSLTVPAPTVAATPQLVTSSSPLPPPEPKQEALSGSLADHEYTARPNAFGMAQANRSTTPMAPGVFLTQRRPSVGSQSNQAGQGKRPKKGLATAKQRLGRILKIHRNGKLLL
How it was run: as §1

CHD8 = CHD8 (Homo sapiens, UniProt Q9HCK8); assay: Affinity pulldown from HeLa nuclear lysate, spectral count of CHD8; assay type: binding; conditions: HeLa nuclear extract
CHD8, sequence (Q9HCK8 whole entry): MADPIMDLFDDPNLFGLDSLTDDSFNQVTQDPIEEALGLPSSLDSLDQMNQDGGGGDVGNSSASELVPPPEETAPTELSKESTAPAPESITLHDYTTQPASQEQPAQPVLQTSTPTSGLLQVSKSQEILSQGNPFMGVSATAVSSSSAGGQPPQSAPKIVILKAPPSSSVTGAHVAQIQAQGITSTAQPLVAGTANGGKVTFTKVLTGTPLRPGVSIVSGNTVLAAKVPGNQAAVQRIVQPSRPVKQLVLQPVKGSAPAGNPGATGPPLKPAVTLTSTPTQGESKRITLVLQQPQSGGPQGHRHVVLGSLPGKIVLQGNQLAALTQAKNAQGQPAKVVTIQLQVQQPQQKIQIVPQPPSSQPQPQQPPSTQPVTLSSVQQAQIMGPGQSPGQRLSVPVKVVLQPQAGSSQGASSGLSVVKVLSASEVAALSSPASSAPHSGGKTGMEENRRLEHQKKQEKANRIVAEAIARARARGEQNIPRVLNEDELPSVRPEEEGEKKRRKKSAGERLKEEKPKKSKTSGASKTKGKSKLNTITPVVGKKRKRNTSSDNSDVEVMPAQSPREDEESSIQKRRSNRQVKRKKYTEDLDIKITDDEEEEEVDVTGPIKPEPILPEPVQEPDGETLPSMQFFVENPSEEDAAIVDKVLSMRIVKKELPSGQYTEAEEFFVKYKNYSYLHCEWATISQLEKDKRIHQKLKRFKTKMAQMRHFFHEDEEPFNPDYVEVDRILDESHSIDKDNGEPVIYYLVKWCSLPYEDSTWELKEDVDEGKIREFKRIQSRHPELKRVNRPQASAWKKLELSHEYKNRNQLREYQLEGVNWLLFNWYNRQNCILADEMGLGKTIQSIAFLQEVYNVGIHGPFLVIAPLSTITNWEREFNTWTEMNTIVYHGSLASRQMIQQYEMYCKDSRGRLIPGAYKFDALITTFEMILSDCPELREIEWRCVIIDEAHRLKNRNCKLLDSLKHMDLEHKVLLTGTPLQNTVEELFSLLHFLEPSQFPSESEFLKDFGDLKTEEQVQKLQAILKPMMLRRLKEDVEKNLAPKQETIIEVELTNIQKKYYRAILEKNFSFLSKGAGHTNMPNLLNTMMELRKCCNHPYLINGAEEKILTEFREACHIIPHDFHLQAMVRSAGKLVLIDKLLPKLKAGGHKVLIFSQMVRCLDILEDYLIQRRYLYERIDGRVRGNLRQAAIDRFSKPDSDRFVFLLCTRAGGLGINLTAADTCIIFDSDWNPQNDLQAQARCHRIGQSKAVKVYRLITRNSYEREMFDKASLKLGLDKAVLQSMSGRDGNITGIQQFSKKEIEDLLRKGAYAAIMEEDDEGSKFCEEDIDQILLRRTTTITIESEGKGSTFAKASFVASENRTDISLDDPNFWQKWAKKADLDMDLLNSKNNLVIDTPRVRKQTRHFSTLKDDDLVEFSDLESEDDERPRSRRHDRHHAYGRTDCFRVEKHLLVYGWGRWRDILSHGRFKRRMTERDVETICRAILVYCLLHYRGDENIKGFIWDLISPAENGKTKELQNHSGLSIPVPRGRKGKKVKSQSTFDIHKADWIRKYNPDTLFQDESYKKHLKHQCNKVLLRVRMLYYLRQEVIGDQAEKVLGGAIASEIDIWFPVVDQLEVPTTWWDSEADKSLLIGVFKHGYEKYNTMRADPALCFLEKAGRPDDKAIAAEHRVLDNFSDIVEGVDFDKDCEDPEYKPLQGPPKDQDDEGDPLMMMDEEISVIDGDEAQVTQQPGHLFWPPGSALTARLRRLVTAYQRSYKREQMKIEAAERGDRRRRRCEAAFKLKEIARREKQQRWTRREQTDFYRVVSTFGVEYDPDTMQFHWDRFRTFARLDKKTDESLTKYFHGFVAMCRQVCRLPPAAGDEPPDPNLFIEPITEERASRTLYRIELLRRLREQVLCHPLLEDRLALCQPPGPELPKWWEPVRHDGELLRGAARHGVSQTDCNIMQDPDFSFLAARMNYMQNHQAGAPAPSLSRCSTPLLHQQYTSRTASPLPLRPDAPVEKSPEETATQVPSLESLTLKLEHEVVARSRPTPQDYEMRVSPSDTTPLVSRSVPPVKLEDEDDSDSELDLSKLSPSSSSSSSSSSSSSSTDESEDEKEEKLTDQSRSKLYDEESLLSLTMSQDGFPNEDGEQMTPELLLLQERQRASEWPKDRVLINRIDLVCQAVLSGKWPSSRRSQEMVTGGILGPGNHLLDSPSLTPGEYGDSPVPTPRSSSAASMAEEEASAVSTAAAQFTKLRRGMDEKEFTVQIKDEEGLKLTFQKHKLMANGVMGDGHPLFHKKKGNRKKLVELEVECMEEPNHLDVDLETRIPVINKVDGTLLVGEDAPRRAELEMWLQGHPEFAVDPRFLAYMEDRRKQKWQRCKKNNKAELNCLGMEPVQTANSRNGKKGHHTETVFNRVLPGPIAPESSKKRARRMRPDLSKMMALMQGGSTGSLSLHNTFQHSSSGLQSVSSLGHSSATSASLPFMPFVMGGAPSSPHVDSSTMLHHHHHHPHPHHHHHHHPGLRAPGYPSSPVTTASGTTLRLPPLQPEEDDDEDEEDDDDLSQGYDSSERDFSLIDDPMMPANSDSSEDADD
How it was run: as §1

JHDM1A [4] = biological target: T1, JHDM1A; assay: Fluorescence polarization; assay type: binding
CHD7 = CHD7 (Homo sapiens, UniProt Q9P2D1); assay: Affinity pulldown from HeLa nuclear lysate, spectral count of CHD7; assay type: binding; conditions: HeLa nuclear extract
How it was run: as §1

HDAC1/2 = assay: Affinity pulldown from HeLa nuclear lysate, spectral count of HDAC1/2; assay type: binding, human; conditions: HeLa nuclear extract
How it was run: as §1

[5] = 20 μM probe 6, recombinant KDM4A spiked in at 25 nM

spectral count, endogenous (JMJD1C/KDM3C; 20 μM probe 6): 6
spectral count, spiked-in (JMJD1C/KDM3C; [5]): 3
pulldown of JHDM1A (JHDM1A [1]): complete absence of JHDM1A
spectral count, endogenous (JMJD2A/KDM4A [3]): 0
spectral count, endogenous (PHF8/KDM7A; 20 μM probe 6): 1
spectral count, spiked-in (PHF8/KDM7A; [5]): 1
spectral count, endogenous (CHD8; 20 μM probe 6): 2
spectral count, spiked-in (CHD8; [5]): 3
fold increased affinity compared to nonfunctionalized native H3K36me2 histone 20mer peptide (JHDM1A [4]): ~2 fold
spectral count, endogenous (CHD7; 20 μM probe 6): 5
spectral count, spiked-in (CHD7; [5]): 1
Compound: CC(C)[C@H](NC(=O)CNC(=O)CNC(=O)[C@@H](NC(=O)[C@H](Cc1ccc(C(=O)c2ccccc2)cc1)NC(=O)CCOCCOCCOCCOCCNC(=O)CCCC[C@@H]1SC[C@@H]2NC(=O)N[C@@H]21)[C@@H](C)O)C(=O)N[C@@H](CCCCN(C)CCCCN(O)C(=O)/C=C/C(=O)O)C(=O)N[C@@H](CCCCN)C(=O)N1CCC[C@H]1C(=O)N[C@@H](Cc1c[nH]cn1)C(=O)N[C@@H](CCCNC(=N)N)C(N)=O [probe 6] ({Biotin-PEG4}-[Bpa]TGGV[X1]KPHR-NH2)
spectral count, spiked-in (JMJD2A/KDM4A [2]): 5
spectral count, endogenous (HDAC1/2; 20 μM probe 6): 8
spectral count, spiked-in (HDAC1/2; [5]): 3
